According to ChEMBL document CHEMBL1921766, “Orally active zwitterionic factor Xa inhibitors with long duration of action” (Bioorg Med Chem Lett, 2011):
Values after ≈ are worked out from the molar mass of the structure shown.

Legend:
[1] = Solubility of the compound in Japanese pharmacopoeia first fluid at pH 1.2 at 10 mM after 12 hrs; type: physicochemical
Method in brief: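 Solubility measured in Japanese Pharmacopoeia First Fluid, pH 1.2.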

[2] = 1-Octanol-phosphate buffered saline distribution coefficient, log D of the compound at pH 7.4 after 30 mins by shake flask method; type: physicochemical
Method in brief: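 Log D measured as the partition between 1-octanol and phosphate buffered saline, pH 7.4.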

[3] = Metabolic stability in human liver microsomes at 1 uM after 20 to 30 mins by LC/MS/MS analysis in presence of NADPH; type: ADME, Microsome; settings: read-out: Stability
Method in brief: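 Metabolic stability read as percent remaining after incubation with human liver microsomes in vitro.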

[4] = Solubility of the compound in Japanese pharmacopoeia second fluid at pH 6.8 at 10 mM after 12 hrs; type: physicochemical
Method in brief: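 Solubility measured in Japanese Pharmacopoeia Second Fluid, pH 6.8.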

[5] = Cmax in monkey serum at 1 mg/kg, po by LC-MS/MS analysis; type: ADME, organism-based, Macaca mulatta; design: dose 1 mg/kg, route oral; settings: rhesus monkey
Method in brief: (§1)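 Oral dosing of fasting monkeys (two animals) at 1.0 mg/kg, given as HCl salts. Plasma was sampled at 0.5, 1, 2, 4, 8 and 24 h for ex vivo anti-fXa inhibition (%) and for drug concentration. AUC, Cmax, C24 h and the Cmax/C24 h ratio were taken from the plasma concentrations.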

[6] = Drug level in monkey serum at 1 mg/kg, po at 24 hrs by LC-MS/MS analysis; type: ADME, organism-based, Macaca mulatta; design: dose 1 mg/kg, route oral; settings: rhesus monkey, read-out: Drug uptake; method in brief: as §1
[7] = AUC in monkey serum at 1 mg/kg, po by LC-MS/MS analysis; type: ADME, organism-based, Macaca mulatta; design: dose 1 mg/kg, route oral; settings: rhesus monkey; method in brief: as §1
[8] = Bioavailability in monkey at 1 mg/kg, iv after 24 hrs by LC-MS/MS analysis; type: ADME, organism-based, Macaca mulatta; settings: rhesus monkey, in vivo

SMILES | solubility at 12 h, 10000 µM [1] | logD at 0.5 h [2] | remaining at 1 µM [3] | solubility at 12 h, 10000 µM [4] | Cmax [5] | concentration at 24 h [6] | AUC [7] | bioavailability [8]
COc1cc(C(=O)O)cc(NC(=O)c2nc3c(s2)CN(C(C)C)CC3)c1CCC(=O)Nc1ccc(Cl)cc1 | 810 µg/mL (≈ 1450 µM) | 1.15 | 87% | 39 µg/mL (≈ 70 µM) | – | – | – | –
O=C(O)c1ccc(CNC(=O)c2ccc(Cl)s2)c(NC(=O)c2nc3c(s2)CN(C(CF)CF)CC3)c1 | 120 µg/mL (≈ 216 µM) | 0.44 | 100% | 870 µg/mL (≈ 1570 µM) | – | – | – | –
CC(C)N1CCc2nc(C(=O)Nc3cc(C(=O)O)ccc3CCC(=O)Nc3ccc(Cl)cn3)sc2C1.Cl | – | – | – | – | 98 ng/mL | 9.5 ng/mL | 785 ng·h/mL | –
CC(C)Oc1cc(C(=O)O)cc(NC(=O)c2nc3c(s2)CN(C(C)C)CC3)c1CCC(=O)Nc1ccc(Cl)cc1 | 320 µg/mL (≈ 547 µM) | 1.91 | 86% | 130 µg/mL (≈ 222 µM) | – | – | – | –
CC(C)N1CCc2nc(C(=O)Nc3cc(C(=O)O)cc(Cl)c3CCC(=O)Nc3ccc(Cl)cc3)sc2C1.Cl | – | – | – | – | 67 ng/mL | 17 ng/mL | 724 ng·h/mL | –
CCN1CCc2nc(C(=O)Nc3cc(C(=O)O)ccc3CNC(=O)c3ccc(Cl)s3)sc2C1 | 230 µg/mL (≈ 455 µM) | 0.14 | 97% | 1000 µg/mL (≈ 1980 µM) | – | – | – | –
CC(C)N1CCc2nc(C(=O)Nc3c(CNC(=O)c4ccc(Cl)s4)cccc3C(=O)O)sc2C1 | 1000 µg/mL (≈ 1930 µM) | 0.28 | 96% | 1000 µg/mL (≈ 1930 µM) | – | – | – | –
CC(C)N1CCc2nc(C(=O)Nc3cc(C(=O)O)cc(F)c3CCC(=O)Nc3ccc(Cl)cc3)sc2C1 | 970 µg/mL (≈ 1780 µM) | 1.1 | 100% | 11 µg/mL (≈ 20.2 µM) | – | – | – | –
CC(CF)N1CCc2nc(C(=O)Nc3cc(C(=O)O)ccc3CNC(=O)c3ccc(Cl)s3)sc2C1 (centres undefined) | 160 µg/mL (≈ 298 µM) | 0.45 | 94% | 580 µg/mL (≈ 1080 µM) | – | – | – | –
CN1CCc2nc(C(=O)Nc3cc(C(N)=O)ccc3CNC(=O)c3ccc(Cl)s3)sc2C1 | 30 µg/mL (≈ 61.2 µM) | – | 77% | < 2.4 µg/mL | – | – | – | –
O=C(O)c1ccc(CNC(=O)c2ccc(Cl)s2)c(NC(=O)c2nc3c(s2)COCC3)c1 | 2 µg/mL (≈ 4.18 µM) | 0.02 | 82% | 950 µg/mL (≈ 1990 µM) | – | – | – | –
CN1CCc2nc(C(=O)Nc3ccccc3CNC(=O)c3ccc(Cl)s3)sc2C1.Cl | – | – | – | – | 95.9 ng/mL | 0.6 ng/mL | 346 ng·h/mL | –
CC(C)N1CCc2nc(C(=O)Nc3cc(C(=O)O)cc(F)c3CCC(=O)Nc3ccc(Cl)cc3)sc2C1.Cl | – | – | – | – | 32 ng/mL | 6.1 ng/mL | 448 ng·h/mL | –
CN1CCc2nc(C(=O)Nc3cc(C(=O)O)ccc3CNC(=O)c3ccc(Cl)s3)sc2C1.Cl | – | – | – | – | 25.8 ng/mL | 4 ng/mL | 247 ng·h/mL | –
O=C(NCc1cccc(C(=O)O)c1NC(=O)c1nc2c(s1)COCC2)c1ccc(Cl)s1 | 2 µg/mL (≈ 4.18 µM) | -0.12 | 57% | 930 µg/mL (≈ 1950 µM) | – | – | – | –
CCOc1cc(C(=O)O)cc(NC(=O)c2nc3c(s2)CN(C(C)C)CC3)c1CCC(=O)Nc1ccc(Cl)cc1 | 370 µg/mL (≈ 648 µM) | 1.62 | 93% | 3 µg/mL (≈ 5.25 µM) | – | – | – | –
CC(C)N1CCc2nc(C(=O)Nc3c(CCC(=O)Nc4ccc(Cl)cc4)cccc3C(=O)O)sc2C1 | 1000 µg/mL (≈ 1900 µM) | 0.66 | 100% | 830 µg/mL (≈ 1570 µM) | – | – | – | –
CC(C)N1CCc2nc(C(=O)Nc3cc(C(=O)O)cc(Cl)c3CCC(=O)Nc3ccc(Cl)cc3)sc2C1 | 450 µg/mL (≈ 801 µM) | 1.61 | 93% | 160 µg/mL (≈ 285 µM) | – | – | – | 52%
CC(C)N1CCc2nc(C(=O)Nc3cc(C(=O)O)ccc3CCC(=O)Nc3ccc(Cl)cc3)sc2C1 | 490 µg/mL (≈ 930 µM) | 0.82 | 100% | 720 µg/mL (≈ 1370 µM) | – | – | – | 67%
CC(C)N1CCc2nc(C(=O)Nc3cc(C(=O)O)ccc3CCC(=O)Nc3ccc(Br)cc3)sc2C1 | 65 µg/mL (≈ 114 µM) | 1.08 | 88% | 520 µg/mL (≈ 910 µM) | – | – | – | –

Other lines, results leading:

solubility at 12 h, 10000 µM [1] | logD at 0.5 h [2] | remaining at 1 µM [3] | solubility at 12 h, 10000 µM [4] | Cmax [5] | concentration at 24 h [6] | AUC [7] | bioavailability [8] | SMILES
140 µg/mL (≈ 278 µM) | – | 85% | 2.7 µg/mL (≈ 5.36 µM) | – | – | – | – | CNC(=O)c1ccc(CNC(=O)c2ccc(Cl)s2)c(NC(=O)c2nc3c(s2)CN(C)CC3)c1
610 µg/mL (≈ 1110 µM) | 0.41 | 100% | 1000 µg/mL (≈ 1820 µM) | – | – | – | – | COCC(C)N1CCc2nc(C(=O)Nc3cc(C(=O)O)ccc3CNC(=O)c3ccc(Cl)s3)sc2C1 (centres undefined)
810 µg/mL (≈ 1530 µM) | 0.23 | 100% | 86 µg/mL (≈ 163 µM) | – | – | – | – | CC(C)N1CCc2nc(C(=O)Nc3cc(C(=O)O)ccc3CCC(=O)Nc3ccc(Cl)cn3)sc2C1
710 µg/mL (≈ 1450 µM) | -0.38 | – | > 800 µg/mL | – | – | – | – | CN1CCc2nc(C(=O)Nc3c(CNC(=O)c4ccc(Cl)s4)cccc3C(=O)O)sc2C1
– | – | – | – | 87 ng/mL | 26 ng/mL | 1370 ng·h/mL | – | CC(C)N1CCc2nc(C(=O)Nc3cc(C(=O)O)ccc3CCC(=O)Nc3ccc(Cl)cc3)sc2C1.Cl
– | – | – | – | 109 ng/mL | – | 285 ng·h/mL | – | CN1CCc2nc(C(=O)Nc3c(CNC(=O)c4ccc(Cl)s4)cccc3C(N)=O)sc2C1.Cl
49 µg/mL (≈ 94.4 µM) | 0.57 | 96% | 41 µg/mL (≈ 79 µM) | – | – | – | 51% | CC(C)N1CCc2nc(C(=O)Nc3cc(C(=O)O)ccc3CNC(=O)c3ccc(Cl)s3)sc2C1
– | – | – | – | 50.5 ng/mL | 2 ng/mL | 221 ng·h/mL | – | CC(C)N1CCc2nc(C(=O)Nc3c(CNC(=O)c4ccc(Cl)s4)cccc3C(=O)O)sc2C1.Cl
740 µg/mL (≈ 1510 µM) | – | 94% | 710 µg/mL (≈ 1450 µM) | – | – | – | – | CN1CCc2nc(C(=O)Nc3c(CNC(=O)c4ccc(Cl)s4)cccc3C(N)=O)sc2C1
320 µg/mL (≈ 621 µM) | – | – | 470 µg/mL (≈ 913 µM) | – | – | – | – | CN1CCc2nc(C(=O)Nc3cc(-c4nnn[nH]4)ccc3CNC(=O)c3ccc(Cl)s3)sc2C1
430 µg/mL (≈ 862 µM) | 0.27 | 95% | 24 µg/mL (≈ 48.1 µM) | – | – | – | – | CN1CCc2nc(C(=O)Nc3cc(C(=O)O)ccc3CCC(=O)Nc3ccc(Cl)cc3)sc2C1
900 µg/mL (≈ 1740 µM) | – | 81% | 980 µg/mL (≈ 1890 µM) | – | – | – | – | CN1CCc2nc(C(=O)Nc3c(CNC(=O)c4ccc(Cl)s4)cccc3C(=O)N(C)C)sc2C1
> 900 µg/mL | – | 67% | 830 µg/mL (≈ 1600 µM) | – | – | – | – | CN1CCc2nc(C(=O)Nc3cc(C(=O)N(C)C)ccc3CNC(=O)c3ccc(Cl)s3)sc2C1
– | – | – | – | 67.1 ng/mL | 7.1 ng/mL | 605 ng·h/mL | – | CC(C)N1CCc2nc(C(=O)Nc3cc(C(=O)O)ccc3CNC(=O)c3ccc(Cl)s3)sc2C1.Cl
– | – | 53% | – | – | – | – | – | CN1CCc2nc(C(=O)Nc3ccccc3CNC(=O)c3ccc(Cl)s3)sc2C1
700 µg/mL (≈ 1180 µM) | 1.64 | 77% | 310 µg/mL (≈ 521 µM) | – | – | – | – | CC(C)N1CCc2nc(C(=O)Nc3cc(C(=O)O)cc(C(F)(F)F)c3CCC(=O)Nc3ccc(Cl)cc3)sc2C1
72 µg/mL (≈ 147 µM) | – | 95% | 13 µg/mL (≈ 26.5 µM) | – | – | – | – | CN1CCc2nc(C(=O)Nc3ccc(C(=O)O)cc3CNC(=O)c3ccc(Cl)s3)sc2C1
55 µg/mL (≈ 112 µM) | -0.29 | 71% | > 850 µg/mL | – | – | – | – | CN1CCc2nc(C(=O)Nc3cc(C(=O)O)ccc3CNC(=O)c3ccc(Cl)s3)sc2C1
990 µg/mL (≈ 1740 µM) | – | – | 1000 µg/mL (≈ 1760 µM) | – | – | – | – | CN1CCc2nc(C(=O)Nc3cc(C(=O)NS(C)(=O)=O)ccc3CNC(=O)c3ccc(Cl)s3)sc2C1
980 µg/mL (≈ 1920 µM) | 0.27 | 94% | 140 µg/mL (≈ 274 µM) | – | – | – | – | CC(C)N1CCc2nc(C(=O)Nc3cc(C(=O)O)ccc3CCC(=O)Nc3ccc(F)cc3)sc2C1
830 µg/mL (≈ 1650 µM) | – | 80% | 130 µg/mL (≈ 258 µM) | – | – | – | – | CNC(=O)c1cccc(CNC(=O)c2ccc(Cl)s2)c1NC(=O)c1nc2c(s1)CN(C)CC2
890 µg/mL (≈ 1760 µM) | – | 42% | 52 µg/mL (≈ 103 µM) | – | – | – | – | COC(=O)c1ccc(CNC(=O)c2ccc(Cl)s2)c(NC(=O)c2nc3c(s2)CN(C)CC3)c1
250 µg/mL (≈ 500 µM) | -0.28 | 92% | 210 µg/mL (≈ 420 µM) | – | – | – | – | CN1CCc2nc(C(=O)Nc3cc(C(=O)O)ccc3CCC(=O)Nc3ccc(Cl)cn3)sc2C1
